Paper PMC10228170 (Journal of Pharmaceutical and Biomedical Analysis, 2023)
Where two headings read alike, the source gives them in different places. Marks after values point to notes of the source that are not given here.

What was measured:
[1] = prodrug molnupiravir, metabolized to NHC in vivo; cited from earlier work
[2] = type: in vivo; settings: rat
Summary of the method: (§1)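 Male Sprague-Dawley rats (200 ± 50 g) were fasted 12 h and anaesthetised with urethane 1 g/kg i.p. A blood probe (1.2 cm) sat in the jugular vein and a brain probe (0.7 cm) in the striatum (+0.2 AP, +3.0 ML, −7.5 DV from bregma). Both were perfused with ACD at 2.0 µL/min. Test compound 100 mg/kg i.v. via femoral vein. Dialysates collected every 20 min for 6 h; UHPLC-MS/MS (MRM); noncompartmental parameters; AUC ratios; n = 6.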

[3] = Pharmacokinetics of molnupiravir and NHC in rat blood and brain; type: in vivo; settings: for concentration at 140 min: intravenous
Summary of the method: as §1

[4] = type: in vivo; settings: male, Sprague-Dawley, rat, iv, 100 mg/kg
Summary of the method: as §1

[5] = male, Sprague-Dawley, blood (microdialysate), iv, 100 mg/kg
[6] = male, Sprague-Dawley, blood dialysate, iv, 100 mg/kg
[7] = male, Sprague-Dawley, brain (striatum microdialysate), iv, 100 mg/kg
[8] = male, Sprague-Dawley, brain (striatum) dialysate, iv, 100 mg/kg
[9] = male, Sprague-Dawley, rat, blood (microdialysate), iv, 100 mg/kg
[10] = male, Sprague-Dawley, rat, brain (striatum microdialysate), iv, 100 mg/kg
[11] = brain (striatum microdialysate)

For `CC(C)C(=O)OC[C@H]1O[C@@H](n2ccc(NO)nc2=O)[C@H](O)[C@@H]1O` [Molnupiravir, molnupiravir], the bioavailability [1] is given as “more than 90%”, the MRT [2, 5] is given as 77 min and the clearance [2, 5] is given as 16 ± 1.28 mL/min/kg. It also gave an AUC [2, 6] of 110000 ng·h/mL, a Cmax [2, 6] of 199000 ± 17000 ng/mL and a half-life [2, 6] of 132 ± 32 min. It also gave an MRT [2, 7] of 238 min, a Tmax [2, 7] of 40 min and an AUC [2, 8] of 1790 ng·h/mL. The Cmax [2, 8] was 790 ± 220 ng/mL, the half-life [2, 8] was 148 ± 34 min and the “AUCbrain/AUCblood (blood-to-brain transfer ratio)” value ([2]; molnupiravir 100 mg/kg i.v. + BNPP 50 mg/kg i.v.) was 0.02 ± 0.004^a. The AUC [3, 9] was 57200 ng·h/mL, the Cmax [3, 9] was 192000 ± 24100 ng/mL and the clearance [3, 9] was 32.1 ± 4.45 mL/min/kg. The half-life [3, 9] was 9 ± 2 min, the concentration at 140 min ([3]; male, Sprague-Dawley, rat, blood dialysate, 100 mg/kg) was 49.2 ng/mL and the MRT ([3]; male, Sprague-Dawley, rat, blood dialysate, iv, 100 mg/kg) was 18 min. The AUC [3, 10] was 318 ng·h/mL, the Cmax [3, 10] was 390 ± 100 ng/mL and the half-life [3, 10] was 10 ± 1 min. For the same molecule, the concentration at 140 min ([3]; male, Sprague-Dawley, rat, brain (striatum) dialysate, 100 mg/kg) was 103 ng/mL, the MRT ([3]; male, Sprague-Dawley, rat, brain (striatum) dialysate, iv, 100 mg/kg) was 35 min and the Tmax ([3]; male, Sprague-Dawley, rat, brain (striatum) dialysate, iv, 100 mg/kg, Tmax, rat brain, molnupiravir 100 mg/kg i.v. alone) was 40 min. For the same molecule, the “time of biotransformation of molnupiravir to NHC” value ([3]; rat blood, molnupiravir 100 mg/kg i.v.) was ≤ 20 min, the “AUCbrain/AUCblood (blood-to-brain transfer ratio)” value ([3]; rat, molnupiravir 100 mg/kg i.v. alone) was 0.005 ± 0.001^b and the AUC ([4]; blood (microdialysate)) was 77400 ng·h/mL. It also gave a Cmax ([4]; blood (microdialysate)) of 185000 ± 18700 ng/mL, an MRT ([4]; blood (microdialysate)) of 29 min and a clearance ([4]; blood (microdialysate)) of 21.7 ± 0.66 mL/min/kg. For the same molecule, the half-life ([4]; blood (microdialysate)) was 35 ± 10 min, the AUC [4, 11] was 755 ng·h/mL and the MRT [4, 11] was 53 min. The Tmax [4, 11] was 40 min, the half-life [4, 11] was 68 ± 22 min and the Cmax ([4]; brain (striatum) dialysate) was 500 ± 90 ng/mL.
